Active and inactive are the calls of the source. The rule behind the calls is not given here.

By EC50 is commonly meant the concentration giving half of the maximal effect. In general, CC50 refers to the concentration at which the toxic effect on the cells reaches its halfway point.

The test system of series [1] is Human immunodeficiency virus 1. Briefly: Antiviral activity against HIV1 LAI infected in PHA-P activated human PBMC assessed as reduction in viral replication preincubated with cells for 30 mins followed by viral infection and measured at day 7 post infection by reverse transcriptase activity-based assay. The following applies: Human immunodeficiency virus 1, LAI. Type of series: functional, organism-based. In outline:
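PHA-P-activated PBMCs (1.5 × 10⁵ cells) pre-treated 30 min with increasing compound concentrations, then infected with HIV-1 LAI at 100 TCID₅₀; supernatants harvested day 7 post-infection and stored at −20 °C. Percent inhibition of RT activity plotted against concentration and fitted to quadratic curves to give EC₅₀. Mean from 3 blood donors.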

Series [2] can be described thus: Cytotoxicity against human PBMC assessed as reduction in cell growth after 7 days by MTT assay. Type of series: cell-based. In outline: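 Percent cell viability plotted against compound concentration and fitted to quadratic curves; CC₅₀ is the concentration reducing cell growth by 50%.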
Another series has as its system Zika virus. Put plainly: Antiviral activity against Zika virus. Format: functional, organism-based.
A further series concerns dengue virus type 2. Put plainly: Antiviral activity against Dengue virus 2. Format: functional, organism-based.
A further series deals with Human alphaherpesvirus 1. Briefly: Antiviral activity against HSV-1. Type of series: functional, organism-based.
For the next series, the system named is Human alphaherpesvirus 2. Briefly: Antiviral activity against HSV-2. Format: functional, organism-based.
The next series concerns Chikungunya virus. Briefly: Antiviral activity against Chikungunya virus. Format: functional, organism-based.

On to `Nc1nc(O)c2ncn([C@H]3C=C(I)[C@@H](OCP(=O)(O)O)C3)c2n1` (racemic), for which the EC50 in series [1] is at least 10 µM. Further, the CC50 at 168 h in series [2] is at least 10 µM. In addition, the outcome with Zika virus, in the series with dengue virus type 2, in the series with Human alphaherpesvirus 1, in the series with Human alphaherpesvirus 2 and in the series on Chikungunya virus was inactive.

For `Nc1ncnc2c1ncn2[C@H]1C=C(F)[C@@H](OCP(=O)(O)O)C1` (racemic), the EC50 in series [1] worked out at 0.88 µM. Further, the cytotoxic concentration (CC50) at 168 h in series [2] is at least 10 µM. Also, the outcome in the series on Zika virus, with dengue virus type 2, in the series with Human alphaherpesvirus 1, in the series on Human alphaherpesvirus 2 and in the series with Chikungunya virus was inactive.

On to `Nc1nc2c(ncn2[C@H]2C=C(F)[C@@H](OCP(=O)(O)O)C2)c(=O)[nH]1` (racemic), for which, in series [1], the EC50 was at least 10 µM. Besides, the CC50 at 168 h in series [2] is at least 10 µM. The result in the series with Zika virus, with dengue virus type 2, with Human alphaherpesvirus 1, with Human alphaherpesvirus 2 and in the series with Chikungunya virus was inactive.

Consider `C[C@H](Cn1cnc2c(N)ncnc21)OCP(=O)(O)O` [TENOFOVIR ANHYDROUS], for which, in series [1], the EC50 was determined as 1.1 µM. Moreover, the CC50 at 168 h in series [2] is at least 10 µM.

Turning to `O=P(O)(O)CO[C@H]1C[C@@H](n2cnc3c(NC4CC4)ncnc32)C=C1I` (racemic), in series [1], the EC50 is at least 10 µM. Besides, the CC50 at 168 h in series [2] was at least 10 µM. Moreover, the result with Zika virus, with dengue virus type 2, in the series with Human alphaherpesvirus 1, in the series with Human alphaherpesvirus 2 and in the series on Chikungunya virus was inactive.

In the case of `Nc1ncnc2c1ncn2[C@H]1C=C(I)[C@@H](OCP(=O)(O)O)C1` (racemic), in series [1], the EC50 is 5.9 µM. In series [2], the CC50 at 168 h was at least 10 µM. For the same compound, the outcome in the series with Zika virus, in the series on dengue virus type 2, with Human alphaherpesvirus 1, in the series with Human alphaherpesvirus 2 and in the series on Chikungunya virus was inactive.

For `O=P(O)(O)CO[C@H]1C[C@@H](n2cnc3c(O)ncnc32)C=C1I` (racemic), the EC50 in series [1] is at least 10 µM. Also, the CC50 at 168 h in series [2] was at least 10 µM. Further, the result in the series on Zika virus, with dengue virus type 2, in the series on Human alphaherpesvirus 1, in the series on Human alphaherpesvirus 2 and in the series on Chikungunya virus was inactive.

The values are drawn from ChEMBL document CHEMBL4229355, “Synthesis of 3'-halo-5'-norcarbocyclic nucleoside phosphonates as potent anti-HIV agents” (Eur J Med Chem, 2018).
